Laboratory results as given in paper PMC4827638 (Preventive Nutrition and Food Science, 2016).
Marks after values point to notes of the source that are not given here.

Assays:
Assay type in all cases: biochemical
[1] = OH radical scavenging activity; settings: absorbance at 520 nm; triplicate
Summary of the method: (§1)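 Absorbance endpoint assays, read on a UV-visible spectrophotometer (H2O2 assay on a microplate reader). Percent scavenging was measured across a series of sample concentrations. IC50 was taken from a graph of inhibition percentage versus sample concentration. Triplicate analyses, reported as mean±SD.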

superoxide = settings: xanthine-XO method, 560 nm; triplicate
Summary of the method: as §1

[2] = H2O2 radical scavenging activity; settings: 405 nm; triplicate
Summary of the method: as §1

NO radical = settings: nitrite scavenging effect, 520 nm; triplicate
Summary of the method: as §1

xanthine oxidase (XO) = xanthine oxidase (XO) (Bos taurus, UniProt P80457); experiment: XO inhibitory activity
xanthine oxidase (XO), sequence (P80457 whole entry): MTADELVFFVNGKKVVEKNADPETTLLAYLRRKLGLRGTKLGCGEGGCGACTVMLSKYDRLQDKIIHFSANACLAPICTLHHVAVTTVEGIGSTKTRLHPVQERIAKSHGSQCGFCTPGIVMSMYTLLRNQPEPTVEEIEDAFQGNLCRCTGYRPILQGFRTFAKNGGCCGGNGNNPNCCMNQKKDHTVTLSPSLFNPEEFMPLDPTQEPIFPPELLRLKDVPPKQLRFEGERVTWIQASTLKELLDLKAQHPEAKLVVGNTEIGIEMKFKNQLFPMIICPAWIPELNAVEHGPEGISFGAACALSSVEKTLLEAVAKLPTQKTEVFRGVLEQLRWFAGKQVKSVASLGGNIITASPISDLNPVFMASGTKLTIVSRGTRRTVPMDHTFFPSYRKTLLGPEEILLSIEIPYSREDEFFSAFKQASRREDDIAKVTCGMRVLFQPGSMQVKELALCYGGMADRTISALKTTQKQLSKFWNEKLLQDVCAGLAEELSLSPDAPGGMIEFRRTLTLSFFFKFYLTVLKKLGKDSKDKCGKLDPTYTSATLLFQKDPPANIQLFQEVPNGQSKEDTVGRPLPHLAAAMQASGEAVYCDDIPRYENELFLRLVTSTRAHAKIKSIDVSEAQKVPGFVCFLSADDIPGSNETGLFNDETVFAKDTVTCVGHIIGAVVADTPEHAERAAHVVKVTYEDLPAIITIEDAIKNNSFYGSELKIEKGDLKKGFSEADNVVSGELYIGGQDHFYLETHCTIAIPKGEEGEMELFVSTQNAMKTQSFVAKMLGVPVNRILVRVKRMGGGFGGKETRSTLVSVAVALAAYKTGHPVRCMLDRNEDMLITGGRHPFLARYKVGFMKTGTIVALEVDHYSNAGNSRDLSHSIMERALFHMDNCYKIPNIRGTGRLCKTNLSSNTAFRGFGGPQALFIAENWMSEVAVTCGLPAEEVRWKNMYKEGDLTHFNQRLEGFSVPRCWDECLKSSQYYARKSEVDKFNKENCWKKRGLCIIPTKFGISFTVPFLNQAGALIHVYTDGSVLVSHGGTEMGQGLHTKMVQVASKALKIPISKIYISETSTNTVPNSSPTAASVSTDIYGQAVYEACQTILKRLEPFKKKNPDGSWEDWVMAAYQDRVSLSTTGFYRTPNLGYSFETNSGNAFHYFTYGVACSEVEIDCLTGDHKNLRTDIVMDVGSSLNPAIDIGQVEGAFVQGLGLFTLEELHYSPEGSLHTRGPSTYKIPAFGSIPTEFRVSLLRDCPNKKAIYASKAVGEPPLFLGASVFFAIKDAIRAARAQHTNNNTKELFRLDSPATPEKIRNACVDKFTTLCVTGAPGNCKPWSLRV

tyrosinase = experiment: Tyrosinase inhibitory activity; settings: L-DOPA substrate, 25°C, 2 min, pH 6.8; mean±SD

Row | IC50 of OH radical scavenging activity [1] | IC50 of O2 radical scavenging activity (superoxide) | IC50 of H2O2 radical scavenging activity [2] | IC50 of NO radical scavenging activity (NO radical) | IC50 (xanthine oxidase (XO)) | IC50 Tyrosinase inhibition (tyrosinase) | Compound
1 | 92.50 µg/mL | 65.05 µg/mL | 12.60 µg/mL | 81.53 µg/mL | 246 µM | 101.931±2.601^a μg/mL | CC1=C(O)C(=O)C(C)(O)S1 (stereo not drawn) [Thiacremonone, 2,4-dihydroxy-2,5-dimethyl-thiophene-3-one]
2 | 104.93 µg/mL | 99.43 µg/mL | 42.42 µg/mL | 122.64 µg/mL | – | – | O=C1O[C@H]([C@@H](O)CO)C(O)=C1O [ascorbic acid, Ascorbic acid]
3 | 12.93 ± 1.64 µg/mL | 84.92 ± 2.34 µg/mL | 39.40 ± 0.77 µg/mL | 15.72 ± 1.22 µg/mL | – | – | Cc1c(C)c2c(c(C)c1O)CC[C@@](C)(CCC[C@H](C)CCC[C@H](C)CCCC(C)C)O2 [α-tocopherol]

Row | Compound | IC50 of OH radical scavenging activity [1] | IC50 of O2 radical scavenging activity (superoxide) | IC50 of H2O2 radical scavenging activity [2] | IC50 of NO radical scavenging activity (NO radical) | IC50 (xanthine oxidase (XO)) | IC50 Tyrosinase inhibition (tyrosinase)
4 | COc1ccc(O)c(C(C)(C)C)c1 [BHA, butylated hydroxyanisole] | 37.22 µg/mL | 68.45 µg/mL | 22.47 µg/mL | 40.54 µg/mL | – | –
